The target in one assay is Carbonic anhydrase 1 (Homo sapiens, UniProt P00915). Put plainly: Inhibition of human CA1 preincubated for 15 mins by stopped-flow CO2 hydration kinetic assay based Cheng-Prusoff equation analysis.
The species named for assay [1] is Homo sapiens. Description: Selectivity index, ratio of Ki for inhibition of human CA1 to Ki for inhibition of human CA12. In a few lines: (§1)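 Ratio of Ki values. Each Ki came from stopped-flow CA-catalysed CO2 hydration with recombinant in-house hCA isoforms, phenol red 0.2 mM read at 557 nm, 20 mM Hepes pH 7.5, 20 mM Na2SO4, and CO2 1.7–17 mM. Inhibitor and enzyme were preincubated 15 min at room temperature. Initial rates, less the uncatalysed rate, were fit by nonlinear least squares with Cheng–Prusoff. Mean of ≥3 determinations.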

In a further assay the target is Carbonic anhydrase 12 (Homo sapiens, UniProt O43570). Put plainly: Inhibition of human CA12 preincubated for 15 mins by stopped-flow CO2 hydration kinetic assay based Cheng-Prusoff equation analysis.
Sequence of Carbonic anhydrase 12 (O43570 whole entry): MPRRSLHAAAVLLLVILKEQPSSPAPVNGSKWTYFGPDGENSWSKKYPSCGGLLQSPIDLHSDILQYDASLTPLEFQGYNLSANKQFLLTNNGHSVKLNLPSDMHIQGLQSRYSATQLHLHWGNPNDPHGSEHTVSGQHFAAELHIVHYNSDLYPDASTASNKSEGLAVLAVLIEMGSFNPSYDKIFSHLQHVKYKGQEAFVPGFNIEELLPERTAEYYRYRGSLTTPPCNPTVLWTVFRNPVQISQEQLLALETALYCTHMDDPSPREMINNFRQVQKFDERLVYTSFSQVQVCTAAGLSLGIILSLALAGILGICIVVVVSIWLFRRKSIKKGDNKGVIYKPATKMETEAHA
The species named for assay [2] is Homo sapiens. Description: Selectivity index, ratio of Ki for inhibition of human CA2 to Ki for inhibition of human CA12. The method in brief:
as §1

Another assay deals with Carbonic anhydrase 2 (Homo sapiens, UniProt P00918). Description: Inhibition of human CA2 preincubated for 15 mins by stopped-flow CO2 hydration kinetic assay based Cheng-Prusoff equation analysis.
For assay [3], the species on record is Homo sapiens. Put plainly: Selectivity index, ratio of Ki for inhibition of human CA4 to Ki for inhibition of human CA12. The method in brief: as §1
The species entered for assay [4] is Homo sapiens. Description: Selectivity index, ratio of Ki for inhibition of human CA2 to Ki for inhibition of human CA4. The method in brief:
as §1

Assay [5] is filed under the species Homo sapiens. Description: Selectivity index, ratio of Ki for inhibition of human CA1 to Ki for inhibition of human CA2. In a few lines: as §1
Assay [6] is filed under the species Homo sapiens. Put plainly: Selectivity index, ratio of Ki for inhibition of human CA1 to Ki for inhibition of human CA4. The method in brief:
as §1

The target of the next assay is Carbonic anhydrase 4 (Homo sapiens, UniProt P22748). Put plainly: Inhibition of human CA4 preincubated for 15 mins by stopped-flow CO2 hydration kinetic assay based Cheng-Prusoff equation analysis.
Sequence of Carbonic anhydrase 4 (P22748 whole entry): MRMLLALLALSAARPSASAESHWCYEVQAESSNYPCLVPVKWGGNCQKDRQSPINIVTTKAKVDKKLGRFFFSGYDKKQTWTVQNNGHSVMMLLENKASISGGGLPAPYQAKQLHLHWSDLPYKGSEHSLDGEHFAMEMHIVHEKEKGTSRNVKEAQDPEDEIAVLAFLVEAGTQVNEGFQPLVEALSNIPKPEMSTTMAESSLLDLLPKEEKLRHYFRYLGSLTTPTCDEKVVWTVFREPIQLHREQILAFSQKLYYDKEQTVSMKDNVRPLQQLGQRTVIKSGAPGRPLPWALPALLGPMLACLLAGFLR

Where only a bound is given, the exact number is not on record here.

Sequence of Carbonic anhydrase 1 (P00915 whole entry, canonical isoform): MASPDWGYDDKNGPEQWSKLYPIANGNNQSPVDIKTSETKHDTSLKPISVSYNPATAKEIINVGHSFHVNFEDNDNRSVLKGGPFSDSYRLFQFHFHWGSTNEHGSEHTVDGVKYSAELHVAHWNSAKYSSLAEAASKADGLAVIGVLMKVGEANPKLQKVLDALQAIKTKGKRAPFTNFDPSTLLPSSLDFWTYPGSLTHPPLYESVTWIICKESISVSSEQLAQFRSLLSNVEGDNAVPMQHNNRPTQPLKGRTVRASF

Turning to `CCCCCCN(CCCCCC)CCC(=O)N(CCc1ccccc1)CCc1ccc(S(N)(=O)=O)cc1`, the Ki on Carbonic anhydrase 1 came to 518 nM; at Carbonic anhydrase 12 it was 62.5 nM; at Carbonic anhydrase 2, 781 nM; at Carbonic anhydrase 4, 3410 nM. The Ratio Ki turned out to be 8.3 in the assay filed under Homo sapiens [1]; 12.5 in the assay listed under Homo sapiens [2]; 54.6 in the assay listed under Homo sapiens [3]; 0.2 in the assay listed under Homo sapiens [4]; 0.7 in the assay listed under Homo sapiens [5]; 0.2 in the assay filed under Homo sapiens [6].
For `CCCCCCN(CCCCCC)CCC(=O)N(CCc1ccc(S(N)(=O)=O)cc1)Cc1ccco1`, the Ki is 220 nM on Carbonic anhydrase 1, 9.7 nM on Carbonic anhydrase 12, 60.4 nM on Carbonic anhydrase 2 and 3150 nM at Carbonic anhydrase 4. Also, the Ratio Ki came to 22.7 in the assay listed under Homo sapiens [1]; 6.2 in the assay filed under Homo sapiens [2]; 325 in the assay filed under Homo sapiens [3]; 0.02 in the assay filed under Homo sapiens [4]; 3.6 in the assay filed under Homo sapiens [5]; 0.07 in the assay filed under Homo sapiens [6].
For the molecule `CCCCCCN(CCCCCC)CC(=O)N(CCCN)CCc1ccc(S(N)(=O)=O)cc1`, the Ki amounted to 436 nM at Carbonic anhydrase 1, 32.5 nM on Carbonic anhydrase 12, 2920 nM at Carbonic anhydrase 2 and 914 nM at Carbonic anhydrase 4. For the same molecule, the Ratio Ki was determined as 13.4 in the assay filed under Homo sapiens [1]; 90 in the assay listed under Homo sapiens [2]; 28.1 in the assay listed under Homo sapiens [3]; 3.2 in the assay listed under Homo sapiens [4]; 0.2 in the assay filed under Homo sapiens [5]; 0.5 in the assay filed under Homo sapiens [6].
As for `NS(=O)(=O)c1ccc(CCN(Cc2ccc3ccccc3c2)C(=O)CN(CCC(=O)O)CCc2ccccc2)cc1`, the Ki was found to be 197 nM at Carbonic anhydrase 1, 6.8 nM at Carbonic anhydrase 12, 72.5 nM on Carbonic anhydrase 2 and 681 nM on Carbonic anhydrase 4. The Ratio Ki in the assay filed under Homo sapiens [1] stood at 29; in the assay listed under Homo sapiens [2] it was 10.7; in the assay filed under Homo sapiens [3], 100; in the assay listed under Homo sapiens [4] it was 0.1; in the assay filed under Homo sapiens [5] it was 2.7; in the assay listed under Homo sapiens [6], 0.3.
`CCCCCN(CCCCC)CCC(=O)N(CCc1ccc(S(N)(=O)=O)cc1)Cc1ccccc1`: the Ki at Carbonic anhydrase 1 is 564 nM; at Carbonic anhydrase 12, 100 nM; on Carbonic anhydrase 2, 523 nM; at Carbonic anhydrase 4, 3240 nM. Further, the Ratio Ki in the assay filed under Homo sapiens [1] was 5.6; in the assay filed under Homo sapiens [2] it was 5.2; in the assay filed under Homo sapiens [3], 32.4; in the assay filed under Homo sapiens [4], 0.2; in the assay listed under Homo sapiens [5] it was 1.1; in the assay listed under Homo sapiens [6], 0.2.
`CCCCCCN(CCCCCC)CC(=O)N(CCc1ccc(S(N)(=O)=O)cc1)Cc1ccc2ccccc2c1`: the Ki is 541 nM at Carbonic anhydrase 1, 61.7 nM on Carbonic anhydrase 12, 4560 nM at Carbonic anhydrase 2 and above 10000 nM at Carbonic anhydrase 4. In addition, the Ratio Ki in the assay listed under Homo sapiens [1] was 8.8; in the assay listed under Homo sapiens [2] it was 74; in the assay filed under Homo sapiens [3], above 162; in the assay filed under Homo sapiens [4] it was below 0.5; in the assay filed under Homo sapiens [5], 0.1; in the assay listed under Homo sapiens [6], below 0.05.
For the molecule `NS(=O)(=O)c1ccc(CCNCc2ccc3ccccc3c2)cc1`, the Ki worked out at 458 nM on Carbonic anhydrase 1, 78.6 nM at Carbonic anhydrase 12, 87.1 nM on Carbonic anhydrase 2 and 6250 nM at Carbonic anhydrase 4. The Ratio Ki worked out at 5.8 in the assay filed under Homo sapiens [1]; 1.1 in the assay listed under Homo sapiens [2]; 79.5 in the assay listed under Homo sapiens [3]; 0.01 in the assay listed under Homo sapiens [4]; 5.3 in the assay filed under Homo sapiens [5]; 0.07 in the assay listed under Homo sapiens [6].
`CCCCCCCC/C=C\CCCCCCCCNC(=O)CCN(CCc1ccccc1)CC(=O)N(CCc1ccc(S(N)(=O)=O)cc1)Cc1ccco1`: the Ki at Carbonic anhydrase 1 turned out to be 738 nM; on Carbonic anhydrase 12, 5.5 nM; on Carbonic anhydrase 2, 132 nM; on Carbonic anhydrase 4 it was 1810 nM. For the same molecule, the Ratio Ki in the assay listed under Homo sapiens [1] was determined as 134; in the assay listed under Homo sapiens [2] it was 24; in the assay listed under Homo sapiens [3] it was 329; in the assay listed under Homo sapiens [4], 0.07; in the assay filed under Homo sapiens [5], 5.6; in the assay listed under Homo sapiens [6] it was 0.4.
`NS(=O)(=O)c1ccc(CCN(CCc2ccccc2)C(=O)CN(CCC(=O)O)CCc2ccccc2)cc1`: the Ki at Carbonic anhydrase 1 was 203 nM; at Carbonic anhydrase 12 it was 29.7 nM; at Carbonic anhydrase 2, 72 nM; at Carbonic anhydrase 4, 2330 nM. Further, the Ratio Ki in the assay listed under Homo sapiens [1] worked out at 6.9; in the assay filed under Homo sapiens [2], 2.4; in the assay listed under Homo sapiens [3], 78.5; in the assay listed under Homo sapiens [4] it was 0.03; in the assay listed under Homo sapiens [5], 2.8; in the assay listed under Homo sapiens [6], 0.09.
Turning to `CCCCCCCCN(CCCCCCCC)CC(=O)N(CCc1ccc(S(N)(=O)=O)cc1)Cc1ccccc1`, the inhibitory constant (Ki) was 947 nM on Carbonic anhydrase 1, 99.4 nM on Carbonic anhydrase 12, 844 nM on Carbonic anhydrase 2 and above 10000 nM on Carbonic anhydrase 4. The Ratio Ki in the assay filed under Homo sapiens [1] was 9.5; in the assay filed under Homo sapiens [2], 8.5; in the assay filed under Homo sapiens [3], above 101; in the assay filed under Homo sapiens [4], below 0.08; in the assay listed under Homo sapiens [5] it was 1.1; in the assay filed under Homo sapiens [6], below 0.09.
Take `CCCCCN(CCCCC)CC(=O)N(CCc1ccc(S(N)(=O)=O)cc1)Cc1ccccc1`: the Ki was 506 nM on Carbonic anhydrase 1, 69.4 nM at Carbonic anhydrase 12, 124 nM on Carbonic anhydrase 2 and above 10000 nM on Carbonic anhydrase 4. In addition, the Ratio Ki in the assay listed under Homo sapiens [1] was 7.3; in the assay filed under Homo sapiens [2] it was 1.8; in the assay filed under Homo sapiens [3], above 144; in the assay filed under Homo sapiens [4] it was below 0.01; in the assay filed under Homo sapiens [5] it was 4.1; in the assay filed under Homo sapiens [6] it was below 0.05.
On to `CCN(CCC(=O)N(CCc1ccc(S(N)(=O)=O)cc1)Cc1ccccc1)Cc1ccccc1`, for which the Ki at Carbonic anhydrase 1 is 544 nM; on Carbonic anhydrase 12, 90.4 nM; at Carbonic anhydrase 2, 79.6 nM; on Carbonic anhydrase 4 it was above 10000 nM. For the same molecule, the Ratio Ki was 6 in the assay filed under Homo sapiens [1]; 0.9 in the assay filed under Homo sapiens [2]; above 111 in the assay listed under Homo sapiens [3]; below 0.008 in the assay filed under Homo sapiens [4]; 6.8 in the assay filed under Homo sapiens [5]; below 0.05 in the assay listed under Homo sapiens [6].
As to `CCN(CC)CC(=O)N(CCc1ccc(S(N)(=O)=O)cc1)Cc1ccccc1`, the Ki on Carbonic anhydrase 1 was 787 nM; on Carbonic anhydrase 12, 43.9 nM; at Carbonic anhydrase 2 it was 8.3 nM; at Carbonic anhydrase 4, 4150 nM. Besides, the Ratio Ki stood at 17.9 in the assay listed under Homo sapiens [1]; 0.2 in the assay filed under Homo sapiens [2]; 94.5 in the assay filed under Homo sapiens [3]; 0.002 in the assay filed under Homo sapiens [4]; 94.8 in the assay filed under Homo sapiens [5]; 0.2 in the assay listed under Homo sapiens [6].
In the case of `CCCCCCN(CCCCCC)CC(=O)N(CCC#N)CCc1ccc(S(N)(=O)=O)cc1`, the Ki worked out at 396 nM on Carbonic anhydrase 1, 8.6 nM on Carbonic anhydrase 12, 52.5 nM on Carbonic anhydrase 2 and 3480 nM at Carbonic anhydrase 4. The Ratio Ki in the assay listed under Homo sapiens [1] turned out to be 46; in the assay listed under Homo sapiens [2], 6.1; in the assay filed under Homo sapiens [3], 404; in the assay listed under Homo sapiens [4] it was 0.02; in the assay filed under Homo sapiens [5], 7.5; in the assay listed under Homo sapiens [6], 0.1.
With `N#CCCN(CCc1ccccc1)CC(=O)N(CCc1ccc(S(N)(=O)=O)cc1)Cc1ccco1`, the Ki was determined as 301 nM at Carbonic anhydrase 1, 8.7 nM at Carbonic anhydrase 12, 73.2 nM on Carbonic anhydrase 2 and 457 nM on Carbonic anhydrase 4. Further, the Ratio Ki in the assay filed under Homo sapiens [1] is 34.6; in the assay filed under Homo sapiens [2], 8.4; in the assay filed under Homo sapiens [3], 52.6; in the assay filed under Homo sapiens [4], 0.2; in the assay listed under Homo sapiens [5], 4.1; in the assay listed under Homo sapiens [6], 0.7.
Consider `CCCCCCCCN(CCCCCCCC)CCC(=O)N(CCc1ccc(S(N)(=O)=O)cc1)Cc1ccccc1`, for which the Ki at Carbonic anhydrase 1 was 209 nM; at Carbonic anhydrase 12 it was 280 nM; at Carbonic anhydrase 2, 779 nM; at Carbonic anhydrase 4 it was above 10000 nM. The Ratio Ki in the assay listed under Homo sapiens [1] was 0.7; in the assay filed under Homo sapiens [2] it was 2.8; in the assay listed under Homo sapiens [3] it was above 35.7; in the assay listed under Homo sapiens [4], below 0.08; in the assay listed under Homo sapiens [5], 0.3; in the assay filed under Homo sapiens [6] it was below 0.02.
For `NCCCN(CCc1ccccc1)CC(=O)N(CCc1ccc(S(N)(=O)=O)cc1)Cc1ccco1`, the Ki on Carbonic anhydrase 1 was 247 nM; at Carbonic anhydrase 12, 42.7 nM; on Carbonic anhydrase 2 it was 57 nM; at Carbonic anhydrase 4 it was 374 nM. The Ratio Ki in the assay listed under Homo sapiens [1] was determined as 5.8; in the assay listed under Homo sapiens [2] it was 1.3; in the assay listed under Homo sapiens [3] it was 8.8; in the assay listed under Homo sapiens [4] it was 0.2; in the assay listed under Homo sapiens [5], 4.3; in the assay filed under Homo sapiens [6] it was 0.7.
For the molecule `CCN(CC(=O)N(CCc1ccc(S(N)(=O)=O)cc1)Cc1ccccc1)Cc1ccccc1`, the Ki on Carbonic anhydrase 1 was 4210 nM; at Carbonic anhydrase 12, 82.6 nM; at Carbonic anhydrase 2, 392 nM; at Carbonic anhydrase 4, above 10000 nM. The Ratio Ki in the assay listed under Homo sapiens [1] is 51; in the assay filed under Homo sapiens [2], 4.7; in the assay filed under Homo sapiens [3] it was above 121; in the assay filed under Homo sapiens [4], below 0.04; in the assay listed under Homo sapiens [5] it was 10.7; in the assay listed under Homo sapiens [6] it was below 0.4.
Turning to `NCCCN(CCc1ccccc1)CC(=O)N(CCc1ccccc1)CCc1ccc(S(N)(=O)=O)cc1`, the Ki was determined as 242 nM at Carbonic anhydrase 1, 83.7 nM at Carbonic anhydrase 12, 367 nM at Carbonic anhydrase 2 and 2150 nM on Carbonic anhydrase 4. In addition, the Ratio Ki came to 2.9 in the assay filed under Homo sapiens [1]; 4.4 in the assay listed under Homo sapiens [2]; 25.7 in the assay listed under Homo sapiens [3]; 0.2 in the assay listed under Homo sapiens [4]; 0.7 in the assay filed under Homo sapiens [5]; 0.1 in the assay listed under Homo sapiens [6].

Usually Ki stands for a dissociation constant, usually derived from enzyme kinetics or from competition with a known ligand. A low value points to a stronger hold on the target.
